Published values gathered from unrelated publications.
Lines come from different studies, so protocols differ.
Target: Serine/threonine-protein kinase WNK3 (WNK3, Homo sapiens, UniProt Q9BYP7)

| SMILES | read-out | method | concentration | remaining binding [%] |
| --- | --- | --- | --- | --- |
| O=C(NCC1CCOCC1)c1n[nH]cc1NC(=O)c1c(F)cccc1F | binding | competition with immobilised ligand | 1 µM | 95 |
| O=C(c1ccc(Nc2ncc(Cl)c(-c3ccc(Cl)s3)n2)cc1)N1CCC(N2CCCC2)CC1 | binding | competition with immobilised ligand | 1 µM | 73 |
| C=CC(=O)N1CCC(C(=O)NCC(=O)N2CCN(c3nc(-c4cnc(N)nc4C(F)F)nc(N4CCOCC4)n3)CC2)CC1 | binding | competition with immobilised ligand | 1 µM | 96 |
| c1cnn2ncc(-c3ccnc(N4CCC45COC5)n3)c2c1 | binding | – | 1 µM | 68 |
| CNC(=O)[C@@H]1CC[C@@H](n2c(-c3ccc4cnccc4c3)nc3ccc(C(=O)NCc4cccc(C(N)=O)c4)cc32)C1 | binding | competition with immobilised ligand | 1 µM | 100 |
| Cc1cnc(Nc2ccc(C(=O)N3CCC(N4CCCC4)CC3)cc2)nc1-c1cc2ccccc2s1 | binding | competition with immobilised ligand | 1 µM | 100 |
| C[C@H]1CCN(c2nccc(-c3cnn4ncccc34)n2)C1 | binding | – | 1 µM | 98 |
| C[C@@H](c1ccc(-n2cnc3c(N)ncnc32)cc1)N1CCc2nn(C)c(Cc3ccccc3)c2C1=O | binding | competition with immobilised ligand | 0.1 µM | 100 |
| Cc1cc(-n2nc(Cc3cc(F)cc(C(F)(F)F)c3)nc2C)ccc1C(N)=O | cell-free assay | competition with immobilised ligand | 1 µM | 100 |
| COc1ccnn2ncc(-c3ccnc(N(C)C)n3)c12 | binding | – | 1 µM | 92 |
| CCC(=O)N[C@H]1CC[C@@H](C(=O)N(C)c2ccc(-c3nc4ccccc4o3)cc2)C1 | cell-free assay | competition with immobilised ligand | 1 µM | 92 |
| CN(C)c1nccc(-c2cnn3ncccc23)n1 | binding | – | 1 µM | 100 |
| Cc1nccc(COC(=O)N2C[C@@H]3[C@@H](CNC(=O)c4ccc5[nH]nnc5c4)[C@@H]3C2)n1 | cell-free assay | competition with immobilised ligand | 1 µM | 91 |
| O=C(NCCCN1CCOCC1)c1ccc(Nc2ncc(Cl)c(-c3ccc(Cl)s3)n2)cc1 | binding | competition with immobilised ligand | 1 µM | 100 |
| CN([C@@H]1CCc2c(CC(=O)O)c3cc(S(C)(=O)=O)ccc3n2C1)S(=O)(=O)c1ccc(F)cc1 | cell-free assay | competition with immobilised ligand | 1 µM | 83 |
| c1cncc(-c2cccc(Nc3nccc(NC4CCCCC4)n3)c2)c1 | binding | competition with immobilised ligand | 10 µM | 94 |
| N[C@H]1CCN(c2nccc(-c3cnn4ncccc34)n2)C1 | binding | – | 1 µM | 90 |
| O=S(=O)(NC1CCC(c2cc(F)ccc2F)(S(=O)(=O)c2ccc(Cl)cc2)CC1)C(F)(F)F (stereo not shown) | cell-free assay | competition with immobilised ligand | 1 µM | 100 |
| CN(C)c1ncc(F)c(-c2cnn3ncccc23)n1 | binding | – | 1 µM | 90 |
| COc1cnc(Nc2cccc(S(N)(=O)=O)c2)nc1N1CCN(c2ccccc2)CC1 | binding | competition with immobilised ligand | 1 µM | 97 |
| CN(c1ccnc(CNc2nc(Nc3ccc4c(c3)CC(=O)N4)ncc2C(F)(F)F)n1)S(C)(=O)=O | cell-free assay | competition with immobilised ligand | 1 µM | 79 |
| F[C@@H]1CCN(c2nccc(-c3cnn4ncccc34)n2)C1 | binding | – | 1 µM | 100 |
